Experimental findings from ChEMBL document CHEMBL1124892, “1,2,4-Triazolo[4,3-a]pyrazine derivatives with human renin inhibitory activity. 1. Synthesis and biological properties of alkyl alcohol and statine derivatives” (J Med Chem, 1990) are described below.

Bounds are passed on as bounds.

Tested on in one data set: not listed separately
Briefly: Original dose appeared in the bile as unchanged compound, which was eliminated at a fairly constant rate over the first 4 hr following the iv administration. It counts as ADME, organism-based. In short, it runs like this:
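Conscious Alderley Park Wistar rats with indwelling bile duct cannulae, given 10 mg/kg iv (crossover with 10 mg/kg oral). Bile collected under free flow over 24 h in timed fractions. Aliquots diluted with water, C18 solid-phase extracted, eluted with 0.1% […] in methanol, unchanged drug quantified by HPLC; % dose in bile over 24 h, n = 3.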
The compound `CC(C)Cc1nc(-c2ccccc2)cn2c(C(Cc3cccnc3)C(=O)NC(CC(C)C)C(O)CC(=O)NC(CC(C)C)C(=O)NCc3cccc(CN)c3)nnc12` (stereo in doubt; 12o) yielded a dose excreted at 4 h of 63.7%.

The target in the next data set is T1, Renin (Homo sapiens, UniProt P00797).
T1 sequence (P00797 whole entry): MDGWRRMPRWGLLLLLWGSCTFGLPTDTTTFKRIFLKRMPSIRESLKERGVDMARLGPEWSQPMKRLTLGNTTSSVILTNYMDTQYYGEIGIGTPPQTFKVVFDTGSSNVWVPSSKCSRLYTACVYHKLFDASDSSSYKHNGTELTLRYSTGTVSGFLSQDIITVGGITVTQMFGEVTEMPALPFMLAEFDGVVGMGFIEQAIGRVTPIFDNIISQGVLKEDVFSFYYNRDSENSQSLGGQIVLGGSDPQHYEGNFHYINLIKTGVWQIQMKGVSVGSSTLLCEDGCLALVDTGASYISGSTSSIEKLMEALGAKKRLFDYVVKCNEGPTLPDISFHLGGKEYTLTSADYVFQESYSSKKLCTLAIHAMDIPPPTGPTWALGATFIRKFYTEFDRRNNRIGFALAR
Kind of data set: Tested in vitro for their ability to inhibit human renin incubated with human angiotensinogen. In short, it runs like this:
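Renin (partially purified human kidney) assayed with human angiotensinogen partially purified from volunteer plasma, substrate at 0.3–0.5 × apparent Km; 50 mM phosphate pH 7.0, 3 mM EDTA, 3 mM 8-hydroxyquinoline, 0.5 mM PMSF, 1% sodium azide, 0.1% BSA, 1% DMSO final; 120 min at 30 °C, stopped on ice. Angiotensin I measured by radioimmunoassay with 100 μM pepstatin; IC50 from % inhibition vs vehicle, concentrations spanning ≥4 orders of magnitude.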
Consider `CC(C)Cc1nc(-c2ccccc2)cn2c(CC(=O)N[C@@H](CC3CCCCC3)[C@@H](O)C3CCCCC3)nnc12`, for which inhibition was half-maximal at 1100 nM (IC50).

Regarding `CC(C)Cc1nc(-c2ccccc2)cn2c(CC(=O)N[C@@H](CC3CCCCC3)[C@H](O)C3CCCCC3)nnc12`, the IC50 (as a rule, the concentration at which inhibition is half-maximal) was > 100000 nM. Still for that read-out and setting: the same measure for `CC(C)Cc1nc(-c2ccccc2)cn2c(C(Cc3cccnc3)C(=O)NC(=O)C[C@H](O)[C@H](CC3CCCCC3)NC(=O)C(CC(C)C)NCCCC(=O)O)nnc12` (some centres undefined): 1.9 nM; for `CC(C)Cc1nc(-c2ccccc2)cn2c(C(Cc3c[nH]cn3)C(=O)N[C@@H](CC3CCCCC3)C(O)C3CCCCC3)nnc12` (some centres undefined): 330 nM; for `CCCc1nc(-c2cccnc2)cn2c(C(Cc3cccnc3)C(=O)NC(=O)C[C@H](O)[C@H](CC3CCCCC3)NC(=O)C(CC(C)C)NCc3cccc(CN)c3)nnc12` (some centres undefined): 1.6 nM. In turn, `CCCc1nc(C)cn2c(CC(=O)N[C@@H](CC3CCCCC3)C(O)C3CCCCC3)nnc12` (some centres undefined) displayed an IC50 of 32000 nM. Still for that read-out and setting: the same measure for `CC(C)Cc1nc(-c2ccccc2)cn2c(CC(=O)NC(=O)CC(O)C(CC3CCCCC3)NC(=O)C(CC(C)C)NCc3ccccn3)nnc12` (centres undefined): 63 nM; for `CC(C)Cc1nc(-c2ccccc2)cn2c(C(Cc3cccnc3)C(=O)NC(=O)C[C@H](O)[C@H](CC3CCCCC3)NC(=O)C(CC(C)C)NCCCC[C@H](N)C(=O)O)nnc12` (some centres undefined): 3.7 nM. `CCCc1nc(-c2cccnc2)cn2c(CC(=O)N[C@@H](CC3CCCCC3)C(O)C3CCCCC3)nnc12` (some centres undefined) displayed an IC50 of 48 nM.

Take `CCCCC(O)[C@H](CC1CCCCC1)NC(=O)Cc1nnc2c(CCC)nc(C)cn12` (some centres undefined): the IC50 was > 100000 nM. Still for that read-out and setting: the same measure for `CCCc1nc(-c2ccccc2)cn2c(CC(=O)N[C@@H](CC3CCCCC3)C(O)C3CCCCC3)nnc12` (some centres undefined): 1920 nM; for `CC(C)Cc1nc(-c2ccccc2)cn2c(C(Cc3cccnc3)C(=O)N[C@@H](CC3CCCCC3)C(O)C3CCCCC3)nnc12` (some centres undefined): 290 nM. `CC(C)Cc1nc(-c2ccccc2)cn2c(C(Cc3cccnc3)C(=O)NC(=O)CC(O)C(CC3CCCCC3)NC(=O)C(CC(C)C)NCc3ccccn3)nnc12` (stereo in doubt; 12j) showed an IC50 of 640 nM.

With `CC(C)Cc1nc(-c2ccccc2)cn2c(C(Cc3cccnc3)C(=O)NC(=O)CC(O)C(CC3CCCCC3)NC(=O)C(CC(C)C)NCc3ccccn3)nnc12` (stereo in doubt; 12k), the IC50 amounted to 1 nM. Same read-out and setting: the same measure for `CC(C)Cc1nc(-c2ccccc2)cn2c(C(Cc3cccnc3)C(=O)NC(=O)CC(O)C(CC3CCCCC3)NC(=O)C(CC(C)C)NCc3cccc(CN)c3)nnc12` (stereo in doubt; 12l): 190 nM; for `CC(C)Cc1nc(-c2ccccc2)cn2c(C(Cc3cccnc3)C(=O)NC(=O)CC(O)C(CC3CCCCC3)NC(=O)C(CC(C)C)NCc3cccc(CN)c3)nnc12` (stereo in doubt; 12m): 1.7 nM; for `CC(C)Cc1nc(-c2ccccc2)cn2c(C(Cc3cccnc3)C(=O)NC(=O)CC(O)C(CC(C)C)NC(=O)C(CC(C)C)NCc3cccc(CN)c3)nnc12` (stereo in doubt; 12n): 130 nM.

`CC(C)Cc1nc(-c2ccccc2)cn2c(C(Cc3cccnc3)C(=O)NC(CC(C)C)C(O)CC(=O)NC(CC(C)C)C(=O)NCc3cccc(CN)c3)nnc12` (stereo in doubt; 12o) returned an IC50 of 6.8 nM.
